# Kir21 block – Kir2.1 (mouse) channel inhibition; actives 0.85% (n = 310,000); B-score at 10 µM; HEK293-Kir2.1, FluxOR thallium flux fluorescence; hits give low values;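 active = fluorescence ratio B-score at or below minus 3 SD of library scores, with starting-brightness B-score within 2 SD, cut at about -4.2 in these data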;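 note: channel flux triggered by added potassium and thallium sulfate stimulus; B-score of peak minus minimum fluorescence over baseline after thallium stimulus; more negative B-score means stronger Kir2.1 block with less thallium influx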
# KCNK9 inh-1 – human KCNK9 channel inhibition. Q9NPC2. HEK293 KCNK9, FluxOR thallium flux fluorescence; hits give low values. B-score at 10 µM. actives 1.2% (n = 310,000). AID 488922;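 active = ratio B-score over 3 SD below the library mean, with starting fluorescence within 5 SD of its mean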;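 note: negative B-score means less thallium flux so channel inhibition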
# hERG protect – compounds protecting human hERG from proarrhythmic drug block | Q12809 | CHO-hERG, FluxOR thallium flux, dofetilide IC70 present | activation (rescue from dofetilide block), less the hit threshold, % at 10 µM | actives 0.51% (n = 310,000) | AID 1511;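 active = activation above the mean of controls blocked by dofetilide plus 5 SD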;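 note: thallium influx through hERG after potassium depolarization seen as dye fluorescence rise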
# KCNQ1 inh – human KCNQ1 channel inhibition; P51787; CHO-K1 KCNQ1, FluxOR thallium flux fluorescence; hits give high values; B-score at 10 µM; actives 1.3% (n = 310,000); AID 2642;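 active = compounds whose thallium flux B-score, printed positive for inhibition, exceeds three library SD while starting fluorescence stays within three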;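 note: channel opened by potassium depolarization with thallium stimulus after 20 min compound exposure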
# Target sequence (P51787 whole entry, looked up): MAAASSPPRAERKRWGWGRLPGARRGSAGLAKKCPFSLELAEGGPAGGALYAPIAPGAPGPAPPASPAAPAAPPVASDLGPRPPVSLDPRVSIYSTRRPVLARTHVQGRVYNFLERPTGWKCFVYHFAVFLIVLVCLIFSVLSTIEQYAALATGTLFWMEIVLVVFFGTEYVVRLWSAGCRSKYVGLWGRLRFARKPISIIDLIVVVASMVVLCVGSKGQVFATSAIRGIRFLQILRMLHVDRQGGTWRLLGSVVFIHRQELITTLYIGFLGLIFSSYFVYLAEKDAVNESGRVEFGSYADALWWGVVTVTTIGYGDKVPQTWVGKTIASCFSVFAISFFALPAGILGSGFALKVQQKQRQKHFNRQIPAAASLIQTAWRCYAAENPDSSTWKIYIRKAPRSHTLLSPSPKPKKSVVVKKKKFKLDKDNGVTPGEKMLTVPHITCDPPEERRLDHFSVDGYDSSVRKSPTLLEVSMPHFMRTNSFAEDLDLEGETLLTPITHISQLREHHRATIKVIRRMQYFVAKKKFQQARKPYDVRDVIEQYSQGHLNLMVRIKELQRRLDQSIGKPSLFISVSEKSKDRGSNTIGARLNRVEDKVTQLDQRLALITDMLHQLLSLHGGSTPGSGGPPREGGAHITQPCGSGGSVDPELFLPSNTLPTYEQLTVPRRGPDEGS
# KCNQ1 pot – human KCNQ1 channel potentiation or activation; CHO-K1 KCNQ1, thallium flux FluxOR fluorescence; hits give high values; AID 2648; actives 0.35% (n = 310,000); B-score at 10 µM; P51787;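 active = fluorescence ratio B-score, a plate-corrected score, at least three library SD, with initial intensity B-score within 5 SD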
#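 Assay system: CHO-K1 cells stably expressing KCNQ1. Medium: assay buffer for compound exposure, DMSO matched across wells. Timing: 37 °C overnight plating, 90-min dark dye load, 20-min compound pretreatment. Signal: kinetic FluxOR fluorescence, 10 s baseline plus 110 s post-stimulus.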
# KCNK3 inh – human KCNK3 channel inhibition, primary screen; O14649; CHO-KCNK3 thallium flux, FluxOR fluorescence; hits give low values; B-score at 10 µM; actives 0.84% (n = 340,000);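 active = B-score under library mean minus 4 SD, starting fluorescence ratio at most library mean plus 5 SD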;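 note: more negative B-score means stronger inhibition of thallium flux through KCNK3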
# hERG ctr – blocks human hERG, in counter-screen for Kir2.1 inhibitors | shares compounds with Kir21 block | hERG-expressing cells, thallium flux | inhibition, % at 10 µM | actives 20% (n = 320) | AID 2236;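 note: host cells are CHO cells stably expressing hERG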
# KCNK9 inh-2 – tests whether Kir2.1 inhibitors also affect human KCNK9; shares compounds with Kir21 block; KCNK9-expressing cells, ion flux inhibition; inhibition, % at 10 µM; actives 5% (n = 320)
# Kir2-1 patch inh – mouse Kir2.1 inward rectifier channel inhibition; shares compounds with Kir21 block; Kir2.1 cells, automated patch-clamp current inhibition; inhibition, % at 25 µM; actives 71% (n = 320); AID 463252
# KCNQ1 inh valid – reconfirmed blocker of the human KCNQ1 potassium channel. shares compounds with KCNQ1 inh. KCNQ1 cell line, FluxOR thallium flux fluorescence. inhibition, % at 10 µM. actives 93% (n = 1,600). AID 588353;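 active = primary screen active, with duplicate mean exceeding buffer control mean plus 3 SD of buffer wells, cut at about 28% in these data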;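 note: 0% = buffer control ratio and 100% = XE991 inhibitor control ratio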
# CHO Tl flux – counter-screen for KCNQ1 inhibitors: effect in parental CHO cells; parental CHO-K1, FluxOR thallium flux fluorescence ratio; hits give low values; zero means no signal rise above baseline; fluorescence ratio (Tl flux) at 10 µM; shares compounds with KCNQ1 inh; actives 21% (n = 1,600);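 active = mean of duplicate thallium-flux fluorescence ratios in parental host cells more than 5 SD below the buffer control mean, cut at about 0.38 in these data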;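 note: ratio is peak minus minimum fluorescence divided by baseline fluorescence; actives read low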
# KCNQ2 spec – selectivity of KCNQ1 inhibitors: inhibition of rat KCNQ2 channel; shares compounds with KCNQ1 inh; KCNQ2 cells, FluxOR thallium flux fluorescence; inhibition, % at 10 µM; actives 71% (n = 1,600); AID 651746;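 active = mean percent inhibition of the KCNQ2 thallium signal more than 5 SD above the buffer-only control wells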;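 note: KCNQ2 expressed in CHO cells; 0% = buffer control wells and 100% = XE-991 inhibitor control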
# KCNQ1 KCNE1 spec – KCNQ1 inhibitor that also blocks human KCNQ1/KCNE1 channel | AID 652147 | shares compounds with KCNQ1 inh | inhibition, % at 10 µM | KCNQ1/KCNE1 cells, FluxOR thallium flux fluorescence | actives 77% (n = 1,600);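 active = mean percent inhibition of duplicate wells above the buffer-only control mean plus 3 SD of those controls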;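 note: 0% = buffer only wells and 100% = XE-991 inhibitor control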
# KCNK9 inh conf – confirmation of human KCNK9 potassium channel inhibitors; shares compounds with KCNK9 inh-1; inhibition, % at 10 µM; actives 43% (n = 4,900); HEK293 KCNK9 cells, FluxOR thallium flux fluorescence;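 active = thallium signal inhibited by more than 5 SD of the compound-free buffer control wells, on both duplicate plates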;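 note: 0% = assay buffer control wells without compound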
# Kir2-1 spec – mouse Kir2.1 off-target activity of KCNK9 modulators. actives 4% (n = 4,900). shares compounds with KCNK9 inh-1. inhibition, % at 10 µM. AID 492993. Kir2.1 cells, FluxOR thallium flux fluorescence;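 active = thallium signal drop more than 5 SD beyond the mean of the no-compound control wells, seen in both duplicate plates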;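 note: signal is fluorescence rise after thallium addition divided by baseline fluorescence; plate controls were assay buffer only for no effect and full block by chlorpromazine control for full effect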
# HEK293 Tl ctr – second check of KCNK9 modulator effects in non-induced HEK293 cells; shares compounds with KCNK9 inh-1; FluxOR thallium flux; inhibition, % at 10 µM; actives 40% (n = 4,900);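 active = thallium signal drop beyond 5 SD of the untreated control mean, on both duplicate plates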;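 note: plate controls were buffer only IC0 wells for no effect and SID17386958 at its maximal inhibitory level for full effect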
# * hit, by the source's call; i = inactive; ? = inconclusive; . = no result shown. An excerpt weighted towards active compounds, which were near 3.7% of everything screened. Unless noted, the rule behind the calls is not given here.
SMILES,Kir21 block,KCNK9 inh-1,hERG protect,KCNQ1 inh,KCNQ1 pot,KCNK3 inh,hERG ctr,KCNK9 inh-2,Kir2-1 patch inh,others
COc1cccc(C(C)NC(=S)NCc2ccc(Cl)cc2)c1 (stereo unspecified),-7.8*,i,-20,8*,i,i,i,i,31%*,KCNQ1 inh valid=0;CHO Tl flux=0.52;KCNQ2 spec=i;KCNQ1 KCNE1 spec=i
CCN(CC)CCC(O)(c1ccc2c(c1)OCO2)c1cc(OC)c(OC)c(OC)c1 (stereo unspecified),.,.,.,.,.,i,.,.,.,
CCC1CCCCN1C(=S)NC(=O)c1cccc([N+](=O)[O-])c1 (stereo unspecified),2.7,i,20*,i,28*,i,i,i,i,
O=[N+]([O-])c1ccc(N2CCCCCC2)c([N+](=O)[O-])c1,-0.89,i,-16,i,i,i,.,.,.,
CCc1nc(C)cn1S(=O)(=O)c1cc(Cl)c(OC)cc1Cl,-10*,i,-5,i,i,i,i,i,51%*,
COc1ccc(C)cc1N1CC(C(=O)Nc2ccccc2C(=O)NC2CC2)CC1=O (stereo unspecified),.,.,.,.,.,i,.,.,.,
CNC(=O)c1ccc(NC(=O)CC2SC(N3CCCC3)=NC2=O)cc1 (stereo unspecified),.,.,.,.,.,i,.,.,.,
O=C1CC2(CCN(C(=O)COc3ccc(Cl)cc3)CC2)Oc2ccccc21,-0.73,i,-11,i,i,i,.,.,.,
COc1ccc(S(=O)(=O)N2CCc3ccccc32)cc1OC,-6.2*,i,-10,i,i,i,i,i,24%*,
CC(C)(Oc1ccc(Cl)cc1)C(=O)OCC(=O)NCCc1ccccc1,-6.4*,i,-14,i,i,i,i,i,39%*,
Cc1cc(C(=O)Cn2nc(C(=O)O)c3ccccc3c2=O)c(C)n1-c1ccc(OC(F)F)cc1,-0.67,i,-5,i,i,i,.,.,.,KCNK9 inh conf=i;Kir2-1 spec=i;HEK293 Tl ctr=i
Cc1cc(S(=O)(=O)N2CCN(Cc3ccccc3)CC2)c(C)s1,-2.1,i,-9,i,i,i,.,.,.,KCNK9 inh conf=i;Kir2-1 spec=i;HEK293 Tl ctr=i
COc1ccc(CNCC(O)COc2ccc(C)cc2[N+](=O)[O-])cc1 (stereo unspecified),-8.7*,i,-14,i,i,i,i,i,61%*,
CCOC(=O)Cn1cnc2scc(-c3ccc(C)cc3)c2c1=O,0.79,i,-12,i,i,i,.,.,.,KCNK9 inh conf=i;Kir2-1 spec=i;HEK293 Tl ctr=i
CCCCC(=NCCc1c(C)[nH]c2ccccc12)C1=C(O)CC(c2ccccc2)CC1=O (stereo unspecified),0.08,i,-10,i,i,i,.,.,.,KCNK9 inh conf=i;Kir2-1 spec=i;HEK293 Tl ctr=i
Cc1nc(NCCc2ccccc2)c2nnn(Cc3ccccc3Cl)c2n1,0.29,i,-4,i,i,i,.,.,.,
NC(=O)c1cc(NC(=O)CCNS(=O)(=O)c2cccc(C(F)(F)F)c2)cc(C(N)=O)c1,-0.82,i,-5,i,i,i,.,.,.,
COc1ccc(C(=O)C2CCCN(C(=O)c3cccc(N(C)C)c3)C2)cc1OC (stereo unspecified),0.99,i,-7,i,i,i,.,.,.,KCNK9 inh conf=i;Kir2-1 spec=i;HEK293 Tl ctr=i
O=C(O)c1cnn(-c2nc(-c3ccc(Cl)c(Cl)c3)cs2)c1C(F)(F)F,3,i,-4,i,i,i,i,i,i,KCNK9 inh conf=i;Kir2-1 spec=i;HEK293 Tl ctr=i
Cc1cc(Cl)ccc1OC(C)C(=O)NC(C)C1CCCO1 (stereo unspecified),-8.5*,i,-10,i,i,i,i,i,9.2%*,
Cc1ccc(/C(=N/Nc2nc3ccccc3s2)C2=C(O)c3ccccc3C2=O)cc1,4.4,i,-16,10*,i,i,i,i,i,
CC(C)N1CCOC1c1ccccc1 (stereo unspecified),.,.,.,.,.,i,.,.,.,
O=S(=O)(c1ccc(Cl)cc1)N1CCSC1c1ccco1 (stereo unspecified),-6.5*,i,-9,i,i,i,i,i,21%*,
CN1CCN(Cc2nc3c(c(=O)n(C)c(=O)n3C)n2CCCc2ccccc2)CC1,-0.91,i,-14,i,i,i,.,.,.,
Nc1nc(=S)[nH]c2c1C1(CCCCC1)Cc1ccccc1-2,1.4,i,-3,i,i,i,.,.,.,
Cc1ccc(S(=O)(=O)NC(C)c2ccccc2)cc1[N+](=O)[O-] (stereo unspecified),-8*,i,-3,i,i,i,i,i,30%*,
COc1ccc(-c2ccc(SCC(=O)c3cccs3)nn2)cc1OC,1.5,i,-10,i,i,i,.,.,.,
Cc1cc(C)c(C)c(OCCCCN(C)Cc2ccccc2)c1,-7.3*,i,-6,i,i,i,i,i,8.7%*,KCNK9 inh conf=i;Kir2-1 spec=46%*;HEK293 Tl ctr=i

# Screens deposited in PubChem by Johns Hopkins Ion Channel Center.
